Experimental data as given in ChEMBL document CHEMBL2417403, “N-terminal guanidinylation of TIPP (Tyr-Tic-Phe-Phe) peptides results in major changes of the opioid activity profile” (Bioorg Med Chem Lett, 2013).
Where a SMILES comes first, the peptide text is derived from it.

Assays:
[1] = target: Delta-type opioid receptor (Mus musculus) (UniProt P32300); experiment: Partial agonist activity at delta opioid receptor in mouse vas deferens assessed as inhibition of electrically-stimulated muscle contraction
Sequence of Delta-type opioid receptor (Mus musculus) (P32300 whole entry): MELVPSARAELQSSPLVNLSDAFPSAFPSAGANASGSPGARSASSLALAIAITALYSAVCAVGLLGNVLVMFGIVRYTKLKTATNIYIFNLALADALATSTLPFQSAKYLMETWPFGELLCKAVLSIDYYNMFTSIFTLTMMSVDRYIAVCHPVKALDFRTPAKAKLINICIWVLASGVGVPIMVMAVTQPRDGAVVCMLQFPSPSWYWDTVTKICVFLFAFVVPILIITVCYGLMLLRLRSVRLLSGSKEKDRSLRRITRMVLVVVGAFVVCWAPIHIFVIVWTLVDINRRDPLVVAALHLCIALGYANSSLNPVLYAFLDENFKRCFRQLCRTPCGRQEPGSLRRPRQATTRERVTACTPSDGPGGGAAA
How it was run: (§1)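 Mouse vas deferens bioassay, delta-representative tissue. Agonist potency was expressed as IC₅₀ and antagonist activity as a Ke value.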

[2] = target: Delta-type opioid receptor (Mus musculus) (UniProt P32300); experiment: Antagonist activity at delta opioid receptor in mouse vas deferens assessed as inhibition of electrically-stimulated muscle contraction; how it was run: as §1
Mu-type opioid receptor [3] = target: Mu-type opioid receptor (Cavia porcellus, UniProt P97266); experiment: Agonist activity at mu opioid receptor in guinea pig ileum assessed as […] of electrically-stimulated muscle contraction; assay type: tissue-based
Sequence of Mu-type opioid receptor (Cavia porcellus, UniProt P97266) (P97266 whole entry): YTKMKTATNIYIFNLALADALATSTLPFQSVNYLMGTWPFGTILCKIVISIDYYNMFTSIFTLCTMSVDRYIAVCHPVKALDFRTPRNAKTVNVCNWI

[4] = Selectivity ratio of Ki for kappa opioid receptor in guinea pig brain membranes to Ki for delta opioid receptor in rat brain membranes; assay type: cell membranes
Rattus norvegicus = organism: Rattus norvegicus; experiment: Selectivity ratio of Ki for mu opioid receptor in rat brain membranes to Ki for delta opioid receptor in rat brain membranes; assay type: cell membranes
Mu-type opioid receptor [5] = target: Mu-type opioid receptor (Rattus norvegicus, UniProt P33535); experiment: Displacement of [3H]DAMGO from mu opioid receptor in rat brain membranes; assay type: cell membranes
Sequence of Mu-type opioid receptor (Rattus norvegicus, UniProt P33535) (P33535 whole entry): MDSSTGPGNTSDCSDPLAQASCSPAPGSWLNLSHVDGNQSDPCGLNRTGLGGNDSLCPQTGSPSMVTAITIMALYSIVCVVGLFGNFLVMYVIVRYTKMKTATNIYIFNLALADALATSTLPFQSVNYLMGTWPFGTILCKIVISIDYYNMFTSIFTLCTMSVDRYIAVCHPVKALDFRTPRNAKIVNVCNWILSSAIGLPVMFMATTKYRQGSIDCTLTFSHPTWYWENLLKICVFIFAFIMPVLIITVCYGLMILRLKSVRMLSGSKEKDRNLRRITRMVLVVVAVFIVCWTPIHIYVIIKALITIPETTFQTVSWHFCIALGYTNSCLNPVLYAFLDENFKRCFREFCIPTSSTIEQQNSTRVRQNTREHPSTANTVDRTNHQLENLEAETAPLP
How it was run: (§2)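 Competitive displacement of tritiated radioligands, with affinities reported as Ki. Mu sites were labelled with [³H]DAMGO and delta sites with [³H]DSLET, both on rat brain membranes. Kappa sites were labelled with [³H]U69,593 on guinea pig brain membranes.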

[6] = target: Kappa-type opioid receptor (Cavia porcellus, UniProt P41144); experiment: Displacement of [3H]U69,593 from kappa opioid receptor in guinea pig brain membranes; assay type: cell membranes, Membrane; how it was run: as §2
Sequence of Kappa-type opioid receptor (P41144 whole entry): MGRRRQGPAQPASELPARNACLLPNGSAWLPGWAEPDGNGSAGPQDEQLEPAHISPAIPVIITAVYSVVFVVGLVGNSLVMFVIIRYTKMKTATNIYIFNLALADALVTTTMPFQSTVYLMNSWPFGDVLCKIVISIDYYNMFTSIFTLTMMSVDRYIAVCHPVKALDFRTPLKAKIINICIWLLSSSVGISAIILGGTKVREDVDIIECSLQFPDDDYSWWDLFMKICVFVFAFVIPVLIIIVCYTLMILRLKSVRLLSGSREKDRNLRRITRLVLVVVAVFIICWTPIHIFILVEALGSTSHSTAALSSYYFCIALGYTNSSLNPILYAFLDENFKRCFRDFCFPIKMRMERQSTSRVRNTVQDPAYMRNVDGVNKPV

[7] = target: Delta-type opioid receptor (Rattus norvegicus, UniProt P33533); experiment: Displacement of [3H]DSLET from delta opioid receptor in rat brain membranes; assay type: cell membranes; how it was run: as §2
Sequence of Delta-type opioid receptor (P33533 whole entry): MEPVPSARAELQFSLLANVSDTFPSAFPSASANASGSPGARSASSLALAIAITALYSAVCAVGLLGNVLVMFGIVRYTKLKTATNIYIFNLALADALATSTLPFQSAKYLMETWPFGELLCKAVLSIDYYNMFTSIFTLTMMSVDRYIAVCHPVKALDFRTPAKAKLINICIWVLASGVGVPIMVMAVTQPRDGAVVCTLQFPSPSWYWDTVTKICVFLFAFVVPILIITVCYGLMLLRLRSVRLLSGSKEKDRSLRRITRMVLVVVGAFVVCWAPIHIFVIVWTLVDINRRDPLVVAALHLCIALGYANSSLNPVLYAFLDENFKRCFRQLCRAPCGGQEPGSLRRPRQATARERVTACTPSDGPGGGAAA

[8] = target: mu/kappa opioid receptor (Cavia porcellus) (UniProt P41144+P97266); experiment: Partial agonist activity at mu/kappa opioid receptor in guinea pig ileum assessed as inhibition of electrically-stimulated muscle contraction; assay type: tissue-based
Sequence of mu/kappa opioid receptor (Cavia porcellus) (P41144 whole entry, looked up): as the sequence (P41144 whole entry) above
Sequence of mu/kappa opioid receptor (Cavia porcellus) (P97266 whole entry, looked up): as the sequence (P97266 whole entry) above

Row | SMILES | Imax [1] | IC35 [1] | Ke [2] | also measured
1 | N=C(N)N[C@@H](Cc1ccc(O)cc1)C(=O)N1Cc2ccccc2C[C@H]1C(=O)N[C@@H](Cc1ccccc1)C(=O)N[C@@H](Cc1ccccc1)C(=O)O | 33% | – | – | –
2 | Cc1cc(O)cc(C)c1C[C@H](NC(=N)N)C(=O)N1Cc2ccccc2C[C@H]1CN[C@@H](CCCCN)C(=O)N[C@@H](Cc1ccccc1)C(N)=O | – | 7.35 nM | – | –
3 | N[C@@H](Cc1ccc(O)cc1)C(=O)N1Cc2ccccc2C[C@H]1C(=O)N[C@@H](Cc1ccccc1)C(=O)N[C@@H](Cc1ccccc1)C(=O)O (HELM PEPTIDE1{Y.[Tic].F.F}$$$$V2.0) | – | – | 480 nM | –
4 | Cc1cc(O)cc(C)c1C[C@H](N)C(=O)N1Cc2ccccc2C[C@H]1CN[C@@H](CCCCN)C(=O)N[C@@H](Cc1ccccc1)C(N)=O | – | 23.2 nM | – | –
5 | N=C(N)N[C@@H](Cc1ccc(O)cc1)C(=O)N1Cc2ccccc2C[C@H]1CN[C@@H](Cc1ccccc1)C(=O)N[C@@H](Cc1ccccc1)C(=O)O | 50% | – | – | –
6 | Cc1cc(O)cc(C)c1C[C@H](N)C(=O)N1Cc2ccccc2CC1CN[C@@H](Cc1ccccc1)C(=O)N[C@@H](Cc1ccccc1)C(N)=O (some centres not stated) | – | – | 0.537 nM | IC50 (Mu-type opioid receptor [3]): 7.71 nM
7 | Cc1cc(O)cc(C)c1C[C@H](N)C(=O)N1Cc2ccccc2C[C@H]1C(=O)N[C@@H](CCCCN)C(=O)N[C@@H](Cc1ccccc1)C(N)=O (HELM PEPTIDE1{[Cc1cc(O)cc(C)c1C[C@H](N)C(=O)[*:2]].[Tic].K.F.[am]}$$$$V2.0) | – | – | 2.18 nM | Ratio Ki [4]: 7; Ratio Ki (Rattus norvegicus): 63; Ki (Mu-type opioid receptor [5]): 19.4 nM; Ki [6]: 2.23 nM; IC50 (Mu-type opioid receptor [3]): 16.5 nM; Ki [7]: 0.306 nM
8 | Cc1cc(O)cc(C)c1C[C@H](NC(=N)N)C(=O)N1Cc2ccccc2C[C@H]1C(=O)O | 50% | – | – | Imax [8]: 50%
9 | Cc1cc(O)cc(C)c1C[C@H](NC(=N)N)C(=O)N1Cc2ccccc2C[C@H]1C(=O)N[C@@H](Cc1ccccc1)C(=O)N[C@@H](Cc1ccccc1)C(=O)O | – | 1.57 nM | – | –
